Screening results deposited in PubChem BioAssay by Broad Institute.
An excerpt weighted towards active compounds, which were near 2.6% of everything screened.
dFosB act = enhances mouse delta FosB homodimer DNA binding; purified delta FosB, TAMRA-CDK5 oligo fluorescence polarization; percent of positive-control signal above neutral wells; AID 493131; activation, % at 25 µM; hit rate 0.99% among 340,000;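 active means mean activation above about 17%, with every replicate also reaching it, limit read from the data, passing the limit was not always enough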
PvdQ inh = P. aeruginosa PvdQ acylase inhibition; purified PvdQ acylase, fluorescence plate reader; inhibition, % at 10 µM; hit rate 0.063% among 340,000; AID 488965; in the data active means inhibition above about 30%, passing the limit was not always enough;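 further: 0% = vehicle neutral wells and 100% = reference inhibitor wells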
Ecoli rRNA inh = selective bacterial rRNA inhibition in E. coli; E. coli WT GFP vs humanized-ribosome RFP mutants, fluorescence, 24 h; stronger effect = lower value; DMSO median 0, no signal -100; hit rate 1.6% among 350,000; GFP signal change (wild-type ribosome), % (test concentration not listed);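 active means significant combined selectivity score with lowered wild-type GFP, culture density cut under 30%, mutant RFP and density less affected; inactive means any of these conditions unmet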
Xi reactivation = reactivates the inactive X chromosome in mouse fibroblasts; XiGFP mouse fibroblasts, % GFP-positive cells imaging, 3 d; cells co-treated with 5-aza-dC sensitizer; scaled so ellipticine positive control = 100%; activation, % at 7.58 µM; hit rate 0.055% among 360,000; AID 743238;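 active means mean normalized replicate activation at least 10% and every replicate at or above 10%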;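 further: 0% = median of on-plate neutral control wells and 100% = ellipticine 6 µM median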
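Material: XiGFP fibroblasts, SV40-immortalized; Buffer or medium: DMEM containing 5-aza-dC; Compound dosing: single point; Times: 3 days compound exposure.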
SR-BI DiI inh = mouse SR-BI HDL lipid transfer inhibition. ldlA[mSR-BI] CHO cells, DiI-HDL uptake fluorescence, 3 h. AID 488896. hit rate 0.96% among 320,000. inhibition, % at 12.5 µM;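 active means mean replicate inhibition of at least 70% and a set share of replicates each scoring 70 or more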;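 further: 0% = median of neutral control wells and 100% = median of positive control wells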
Target sequence (Q61009 whole entry, looked up): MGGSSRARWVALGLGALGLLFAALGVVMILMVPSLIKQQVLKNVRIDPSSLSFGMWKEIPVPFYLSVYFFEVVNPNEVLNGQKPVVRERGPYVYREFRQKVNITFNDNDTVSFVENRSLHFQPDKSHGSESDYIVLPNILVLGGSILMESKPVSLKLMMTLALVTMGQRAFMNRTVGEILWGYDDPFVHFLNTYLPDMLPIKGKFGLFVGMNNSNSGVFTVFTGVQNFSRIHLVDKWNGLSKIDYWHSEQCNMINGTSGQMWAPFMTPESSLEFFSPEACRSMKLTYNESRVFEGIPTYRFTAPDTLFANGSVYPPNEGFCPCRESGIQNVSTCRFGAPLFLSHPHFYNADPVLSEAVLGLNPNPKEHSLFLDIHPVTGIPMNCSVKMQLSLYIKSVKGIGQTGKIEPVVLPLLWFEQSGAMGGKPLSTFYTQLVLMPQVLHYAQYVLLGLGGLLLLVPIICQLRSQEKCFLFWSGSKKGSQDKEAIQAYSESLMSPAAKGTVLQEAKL
SR-BI DiI-HDL act = enhances SR-BI lipid uptake from DiI-HDL; activation, % at 12.5 µM; CHO ldlA[mSR-BI] cells, DiI-HDL uptake fluorescence, 3 h; 100 = double the neutral-control signal; hit rate 0.096% among 320,000;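 active means mean replicate activation of at least 60% and every replicate at or above 60%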;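 further: 0% = median plate neutral-control signal and 100% = twice that signal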
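System: LDL receptor-deficient CHO ldlA cells overexpressing murine SR-BI | Timing: 3 h uptake period with compound, 37 °C | Medium: HEPES-buffered (25 mM, pH 7.4) F12 plus 0.5% BSA | Dosing: Single-point compound dose | Signal: Bottom-read fluorescence, 550/595 nm | Read-out: Retained DiI signal reflecting DiI-HDL uptake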
DiI quench = DiI fluorescence quenching in cell-free counter-screen. AC50, µM (series often up to 35 µM), inactives show at the top dose activity change, negative = quenching. hit rate 20% among 470. cell-free DiI-HDL fluorescence quenching, 30 min. shares compounds with SR-BI DiI inh;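 active means quenching, a falling signal, with AC50 below a set limit tied to the top valid dose, actives reach about 32 µM in these data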
The depositor's hits bear a star; ? = inconclusive; . = no result shown.

SMILES	dFosB act	PvdQ inh	Ecoli rRNA inh	Xi reactivation	SR-BI DiI inh	SR-BI DiI-HDL act	others
COc1ccc2c(c1)CC(C1(O)C(=O)N(C)c3ccccc31)C2=O (configuration not stated)	3	-10	.	.	85*	-85	DiI quench=-5%
CCOc1ccccc1NCc1cc(=O)oc2cc(C)c(O)cc12	-4	-9	0	0	74*	-74
O=C(Nc1nc(-c2ccccc2)cs1)c1ccccc1F	-19	-11	-20*	0	11	-11
Cc1cc(C(=O)CSc2nc3ccccc3[nH]2)c(C)n1Cc1ccco1	2	-20	-34*	0	22	-22
COc1ccc(-c2csc(NC(C)=O)n2)cc1OC	6	-8	.	.	4	-4
O=c1[nH]cnc2c1nc(SCc1ccccc1)n2C1OC(CO)C(O)C1O (configuration not stated)	8	-19	.	.	0	0
COCCCNc1nc(-c2ccc(Cl)cc2)nc2ccccc12	-19	-4	-44	0	86*	-86
O=C(c1cn(-c2ccccc2)nc1-c1cccc([N+](=O)[O-])c1)N1CCCCC1	-1	-6	13	0	73*	-73	DiI quench=-19%
Brc1ccc(-c2ccc(/C=N/Nc3nc4ccccc4[nH]3)o2)cc1	39*	-6	-51	0	39	-39
COc1cccc(C(=O)/C=C2\Sc3ccccc3N2C)c1	-10	8	-28*	0	83*	-83
Cc1ccc(S(=O)(=O)Nc2ccccc2CNc2ccccn2)cc1	-9	-8	-28*	0	1	-1
O=C(Cc1ccccc1)N1CCCC(c2nc(-c3cccs3)no2)C1 (configuration not stated)	-3	-7	.	.	-5	5
COc1cccc(NC(=O)NC2(C(F)(F)F)Oc3ccccc3O2)c1	-6	13	.	.	10	-10
COc1ccc(-n2nc3c(N4CCC(C(=O)NCc5cccc(C)c5)CC4)nnc(C)c3c2C)cc1	?	-15	1	0	40	-40
O=C(/C=C/c1ccc(Cl)c([N+](=O)[O-])c1)Nc1ccc(N2CCCC2)cc1	28*	-7	-9	0	69	-69
CC1=C(C(N)=O)C(c2ccccn2)n2nc(SCc3ccccc3Cl)nc2N1 (configuration not stated)	3	-11	.	.	-2	2
CCSc1nnc(-c2ccc(C)cc2)c2ccccc12	-10	3	-55	0	41	-41
CCOc1ccc(C(=O)N(CC)CC(=O)Nc2ccc3c(c2)OCCO3)cc1OCC	-9	-19	-1	0	15	-15
C[C@H]1CN([C@@H](C)CO)S(=O)(=O)c2ccc(C#CCN(C)C)cc2O[C@H]1CN(C)S(C)(=O)=O	.	.	1	0	.	.
COC(=O)[C@@]1(Cc2ccc(F)cc2)[C@H]2c3cc(C(=O)N4CCCC4)n(CCCNc4ncc(C(F)(F)F)cc4Cl)c3C[C@H]2CN1C(=O)c1ccccc1	-12	-10	17	.	30	-30	DiI quench=-1%
CCCCC(=O)Nc1cc(OC)c(NC(=S)NC)cc1OC	3	2	6	0	-22	22
COc1ccccc1CCNC(=O)C(=O)NCC1OCCN1S(=O)(=O)c1cc(F)ccc1F (configuration not stated)	-12	-6	-2	0	8	-8
O=C(/C=C/c1ccco1)Nc1cccc(NC(=O)/C=C/c2ccco2)n1	-18	-5	-13	0	8	-8	DiI quench=-6%
O=C(Nc1nnc(CCN2CCOCC2)s1)c1ccccc1	-1	-1	-2	.	-5	5
Cc1cc(N/N=C/c2ccc(O)c(C)c2O)nc(-c2ccccc2O)n1	2	-2	.	0	104*	-104
COc1ccc(/C=C/C(=O)NCC(=O)N/N=C/c2cc(Br)ccc2OC)cc1	3	-6	.	.	78*	-78
Cc1ccc2sc(C)[n+](CCCS(=O)(=O)[O-])c2c1	-5	10	18	0	-24	24
